Results from ChEMBL document CHEMBL3600344, “Novel thiourea-based sirtuin inhibitory warheads” (Bioorg Med Chem Lett, 2015).
Blank lines part the entries; values can stand above or below the molecule they belong to. Peptide text beside a SMILES is read from it.

Key:
[1] = molecular target: T1, NAD-dependent protein deacetylase sirtuin-1 (Homo sapiens, UniProt Q96EB6); test: Inhibition of human His6 or GST-tagged SIRT1 using H2N-HK-(Nepsilon-acetyl-lysine)-LM-COOH as substrate after 10 mins by HPLC analysis
T1 sequence (Q96EB6 whole entry): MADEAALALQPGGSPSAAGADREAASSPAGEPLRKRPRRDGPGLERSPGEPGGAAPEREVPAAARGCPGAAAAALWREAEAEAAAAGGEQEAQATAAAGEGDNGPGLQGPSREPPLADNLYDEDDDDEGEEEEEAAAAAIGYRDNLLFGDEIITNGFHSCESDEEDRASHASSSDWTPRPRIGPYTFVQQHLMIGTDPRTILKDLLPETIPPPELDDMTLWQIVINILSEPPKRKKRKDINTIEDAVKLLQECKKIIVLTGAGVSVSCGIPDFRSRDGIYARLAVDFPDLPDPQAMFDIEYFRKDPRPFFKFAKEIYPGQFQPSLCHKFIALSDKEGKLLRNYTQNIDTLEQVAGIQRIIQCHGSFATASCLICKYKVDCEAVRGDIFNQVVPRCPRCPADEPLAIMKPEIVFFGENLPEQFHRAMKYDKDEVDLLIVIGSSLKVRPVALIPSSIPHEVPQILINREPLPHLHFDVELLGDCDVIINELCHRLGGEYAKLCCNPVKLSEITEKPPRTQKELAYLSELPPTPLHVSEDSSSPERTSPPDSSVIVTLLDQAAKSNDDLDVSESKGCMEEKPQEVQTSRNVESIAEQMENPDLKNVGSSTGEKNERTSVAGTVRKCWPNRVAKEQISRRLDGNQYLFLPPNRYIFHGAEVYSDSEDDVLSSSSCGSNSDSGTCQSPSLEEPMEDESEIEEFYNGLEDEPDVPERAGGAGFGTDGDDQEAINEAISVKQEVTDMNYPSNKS

[2] = molecular target: T2, NAD-dependent protein deacetylase sirtuin-2 (Homo sapiens, UniProt Q8IXJ6); test: Inhibition of human His6-tagged SIRT2 using H2N-HK-(Nepsilon-acetyl-lysine)-LM-COOH as substrate after 10 mins by HPLC analysis
T2 sequence (Q8IXJ6 whole entry): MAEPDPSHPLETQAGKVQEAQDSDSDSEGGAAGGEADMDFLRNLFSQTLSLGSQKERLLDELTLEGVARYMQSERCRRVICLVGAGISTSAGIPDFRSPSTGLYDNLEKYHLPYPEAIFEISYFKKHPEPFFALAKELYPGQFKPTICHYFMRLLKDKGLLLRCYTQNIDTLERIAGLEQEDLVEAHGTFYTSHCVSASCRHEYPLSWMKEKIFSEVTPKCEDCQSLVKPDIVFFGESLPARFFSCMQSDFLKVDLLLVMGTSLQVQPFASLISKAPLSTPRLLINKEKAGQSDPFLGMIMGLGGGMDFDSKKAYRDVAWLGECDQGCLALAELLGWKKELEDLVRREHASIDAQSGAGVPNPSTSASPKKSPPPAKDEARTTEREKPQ

[3] = molecular target: T3, NAD-dependent protein deacetylase sirtuin-3, mitochondrial (Homo sapiens, UniProt Q9NTG7); test: Inhibition of human His6-tagged SIRT3 using H2N-HK-(Nepsilon-acetyl-lysine)-LM-COOH as substrate after 8 mins by HPLC analysis
T3 sequence (Q9NTG7 whole entry): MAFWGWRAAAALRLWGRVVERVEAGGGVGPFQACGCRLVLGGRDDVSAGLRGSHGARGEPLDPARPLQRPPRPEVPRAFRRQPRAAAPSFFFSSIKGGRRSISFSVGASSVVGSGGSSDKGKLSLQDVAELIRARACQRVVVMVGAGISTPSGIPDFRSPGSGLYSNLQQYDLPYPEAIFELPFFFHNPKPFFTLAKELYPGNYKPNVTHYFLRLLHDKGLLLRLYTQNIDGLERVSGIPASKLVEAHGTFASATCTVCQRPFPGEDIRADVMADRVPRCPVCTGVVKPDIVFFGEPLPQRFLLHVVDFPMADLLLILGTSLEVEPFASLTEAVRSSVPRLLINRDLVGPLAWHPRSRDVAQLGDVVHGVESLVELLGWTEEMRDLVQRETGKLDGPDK

[4] = Antioxidant activity assessed as inhibition of superoxide radical anion generation at 200 uM after 5 mins in presence of NBT and NADH relative to control; assay type: physicochemical
[5] = Stability of the compound assessed as Streptomyces griseus pronase-mediated degradation by measuring compound remaining at 160 uM after 60 mins by HPLC analysis; assay type: ADME; conditions: read-out: Stability
Method in brief: (§1)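 Compound incubated with pronase (broad-specificity protease mixture), percent compound remaining followed over time up to 60 min; a control peptide incubated under the same condition.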

[6] = molecular target: NAD-dependent protein deacylase sirtuin-5, mitochondrial (Homo sapiens, UniProt Q9NXA8); test: Inhibition of human SIRT5 using CH3CONH-AR-(Nepsilon-succinyl-lysine)-ST-CONH2 as substrate after 5 mins by HPLC analysis
[7] = molecular target: NAD-dependent protein deacylase sirtuin-6 (Homo sapiens, UniProt Q8N6T7); test: Inhibition of human SIRT6 using H2N-EALPK-(Nepsilon-myristoyl-lysine)-TGGPQ-CONH2 as substrate after 12 mins by HPLC analysis
[8] = Stability of the compound assessed as Streptomyces griseus pronase-mediated degradation at 160 uM measured within 3 mins by HPLC analysis; assay type: ADME; conditions: 0.05 h; method in brief: as §1

Sequence of NAD-dependent protein deacylase sirtuin-5, mitochondrial (Q9NXA8 whole entry): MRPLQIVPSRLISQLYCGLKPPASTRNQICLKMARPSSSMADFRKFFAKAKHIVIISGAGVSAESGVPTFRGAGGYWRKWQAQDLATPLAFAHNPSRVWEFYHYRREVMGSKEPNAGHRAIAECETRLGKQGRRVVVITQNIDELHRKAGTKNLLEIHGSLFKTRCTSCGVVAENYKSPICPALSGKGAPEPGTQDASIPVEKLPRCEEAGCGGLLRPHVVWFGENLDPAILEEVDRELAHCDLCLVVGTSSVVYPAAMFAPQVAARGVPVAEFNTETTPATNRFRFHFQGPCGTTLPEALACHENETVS
Sequence of NAD-dependent protein deacylase sirtuin-6 (Q8N6T7 whole entry): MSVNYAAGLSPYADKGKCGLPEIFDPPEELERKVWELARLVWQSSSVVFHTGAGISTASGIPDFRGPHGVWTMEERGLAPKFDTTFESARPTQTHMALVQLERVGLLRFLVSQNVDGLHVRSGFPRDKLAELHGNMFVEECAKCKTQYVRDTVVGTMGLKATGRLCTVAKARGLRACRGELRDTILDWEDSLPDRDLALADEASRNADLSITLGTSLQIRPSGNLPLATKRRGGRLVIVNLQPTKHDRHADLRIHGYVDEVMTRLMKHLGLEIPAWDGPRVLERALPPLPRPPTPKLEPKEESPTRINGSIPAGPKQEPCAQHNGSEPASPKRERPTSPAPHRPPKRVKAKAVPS

Compound: CNC(=S)NCCCC[C@H](NC(=O)[C@H](CCCCNC(C)=O)NC(C)=O)C(=O)N[C@@H](CCCCNC(C)=O)C(N)=O
- IC50 [1]: 5.6 µM
- IC50 [2]: 1.65 µM
- IC50 [3]: 2.2 µM
- inhibition (INH) [4]: 50%
- remaining at 1 h, 160 µM [5]: 88%

Compound: CC(=O)NCCCC[C@H](NC(=O)[C@H](CCCCNC(N)=S)NC(=O)[C@H](CCCCNC(C)=O)NC(C)=O)C(N)=O
- IC50 [1]: 49.9 µM
- IC50 [2]: 30.4 µM
- IC50 [3]: 5.4 µM

Compound: CC(=O)NCCCC[C@H](NC(=O)[C@H](CCCCNC(=S)Nc1ccccc1)NC(=O)[C@H](CCCCNC(C)=O)NC(C)=O)C(N)=O
- IC50 [1]: 62.9 µM

Compound: CC(=O)NCCCC[C@H](NC(=O)[C@H](CCCCNC(C)=S)NC(=O)[C@H](CCCCNC(C)=O)NC(C)=O)C(N)=O
- inhibition (INH) [4]: 6%

Compound: CC(=O)NCCCC[C@H](NC(=O)[C@H](CCCCNC(=S)NCC(=O)O)NC(=O)[C@H](CCCCNC(C)=O)NC(C)=O)C(N)=O
- IC50 [6]: > 100 µM

Compound: CSCC[C@H](NC(=O)[C@H](CC(C)C)NC(=O)[C@H](CCCCNC(C)=O)NC(=O)[C@H](CCCCN)NC(=O)[C@@H](N)Cc1cnc[nH]1)C(=O)O (H-HKK(Ac)LM-OH)
- Stability [8]: Unstable

Other lines, results leading:

- IC50 [6]: 5 µM
- IC50 [7]: 2400 µM
Compound: CC(=O)NCCCC[C@H](NC(=O)[C@H](CCCCNC(=S)NCCC(=O)O)NC(=O)[C@H](CCCCNC(C)=O)NC(C)=O)C(N)=O

- IC50 [6]: > 100 µM
Compound: CC(=O)NCCCC[C@H](NC(=O)[C@H](CCCCNC(=S)NCCCC(=O)O)NC(=O)[C@H](CCCCNC(C)=O)NC(C)=O)C(N)=O
